Assay outcomes deposited in PubChem BioAssay by several laboratories.
Only some compounds are listed: those with a hit (about 3.8% of all), similar ones and a draw of the others.
RGS4 pot: RGS4 potentiators or activators, primary screen, cell-based, HEK293 M3R inducible RGS4, calcium flux | carbachol calcium flux Fluo4; hits give low values | B-score at 10 µM | actives 0.92% (n = 310,000);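 active = B-score of the integrated calcium signal more than 4 SD below the library mean, with starting fluorescence not abnormally high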;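 note: negative B-score means reduced calcium response which marks RGS4 activation or potentiation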
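Also added: carbachol at ECmax as muscarinic agonist stimulus; Assay system: HEK293 cells with stable M3R and inducible RGS4; Timing: overnight RGS4 induction, 30 min dye load 37 °C, 20 min compound RT; Measured by: Fluo4-AM (2 µM) calcium-flux fluorescence, kinetic read.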
MrgX1 agonist: agonists of human MrgX1 receptor, primary screen, HEK293 cells, Fluo-4 calcium flux; Fluo-4 calcium fluorescence, agonist mode; hits give high values; actives 0.44% (n = 310,000); Mas-related G-protein coupled receptor member X1 (Homo sapiens), Q96LB2; B-score at 10 µM;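 active = calcium response B-score plate-corrected fluorescence ratio at least 3 library SD, with starting fluorescence B-score inside 5 SD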
Target sequence (Q96LB2 whole entry, looked up): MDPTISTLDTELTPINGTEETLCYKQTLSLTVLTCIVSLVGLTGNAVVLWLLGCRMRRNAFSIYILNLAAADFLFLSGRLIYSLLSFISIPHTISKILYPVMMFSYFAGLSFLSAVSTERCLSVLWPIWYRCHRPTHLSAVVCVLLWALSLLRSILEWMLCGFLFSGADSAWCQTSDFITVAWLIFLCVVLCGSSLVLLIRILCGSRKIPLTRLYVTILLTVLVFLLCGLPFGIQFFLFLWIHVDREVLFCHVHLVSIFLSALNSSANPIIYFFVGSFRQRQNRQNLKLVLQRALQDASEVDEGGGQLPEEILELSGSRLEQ
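Assay system: MrgX1-expressing HEK293 cells / Amount: fifteen thousand cells per well / Doses: test compound in the initial addition of three / Timing: cells plated overnight, dye loaded 0.5 h 37 °C, 0.5 h room temperature / Technique: kinetic calcium dye fluorescence, Fluo-4 NW / Control set: positive and negative controls per plate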
RGS4 inh: RGS4 inhibitors, primary screen, cell-based, HEK293 M3R inducible RGS4, calcium flux. Regulator of G-protein signaling 4 (Homo sapiens), P49798. Fluo-4 calcium flux; hits give high values; triggered by carbachol at its EC20. B-score at 10 µM. actives 0.45% (n = 310,000). AID 463165, 2010;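 active = B-score, a plate-corrected calcium signal, over three deviations above library mean, with baseline fluorescence within five deviations of library mean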;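 note: RGS4 expression induced by doxycycline in cells with stable M3 receptor; B-score is computed from the integrated fluorescence ratio over baseline after carbachol; higher B-score means a larger calcium signal and so more RGS4 inhibition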
Target sequence (P49798 whole entry, looked up): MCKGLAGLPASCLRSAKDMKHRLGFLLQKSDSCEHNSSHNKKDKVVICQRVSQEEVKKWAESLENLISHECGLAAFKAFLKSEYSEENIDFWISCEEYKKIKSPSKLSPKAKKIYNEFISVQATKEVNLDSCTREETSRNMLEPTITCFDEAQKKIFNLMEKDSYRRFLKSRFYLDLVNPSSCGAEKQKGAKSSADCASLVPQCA
MrgX1 antagonist: antagonists of human MrgX1 receptor, primary screen, HEK293 cells, Fluo-4 calcium flux. Mas-related G-protein coupled receptor member X1 (Homo sapiens), Q96LB2. BAM8-22 antagonism; hits give low values. B-score at 10 µM. actives 1.3% (n = 310,000). AID 588676, 2011;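 active = calcium-response B-score plate-corrected more than 3 library SD below zero, starting fluorescence within 5 deviations, no agonist response on first addition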;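 note: peak minus trough fluorescence over baseline after final BAM8-22 challenge near maximal dose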
MrgX1 allo act: positive allosteric modulators of MrgX1, primary screen, HEK293 cells, Fluo-4 calcium flux; B-score at 10 µM; Mas-related G-protein coupled receptor member X1 (Homo sapiens), Q96LB2; actives 0.63% (n = 310,000); FDSS; hits give high values;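 active = plate-corrected calcium response at least 3 library SD above typical, normal starting fluorescence, not activating the receptor alone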;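 note: compound read alongside a low EC10 to EC30 dose of BAM8-22 agonist; peak minus trough fluorescence over baseline measured at the second addition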
Lipid droplet: inhibitors of hepatocyte lipid droplet formation, primary screen, imaging, high-throughput imaging, BODIPY stain; inhibition, % at 6.5 µM; AML12 mouse hepatocytes, oleate lipid droplets; actives 0.4% (n = 240,000); AID 1656, 2009;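 active = lipid droplet intensity inhibited by at least 50%, with more than 500 cells counted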
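Assay system: AML12 mouse liver cells | Compound: 6.5 µM single-point dosing | Schedule: Overnight exposure | Technique: Fluorescence imaging, 20x objective, two fields per well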
RGS4 inh valid: enhanced carbachol calcium response, M3R/RGS4 cells, RGS4 inhibitor project, cell-based, validation screen, HEK293 M3R/RGS4, calcium flux; AID 492999, 2010; carbachol calcium Fluo-4 fluorescence; carbachol added at its EC20; 0 = buffer wells, 100 = carbachol control; calcium response, % at 10 µM; shares compounds with RGS4 inh; actives 65% (n = 1,700);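 active = duplicate-averaged calcium response above the buffer-only control mean plus 5 SD of those controls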;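 note: integrated fluorescence ratio F max minus min over baseline F0; higher response in RGS4-induced cells means RGS4 inhibition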
RGS4 uninduced: carbachol calcium response in non-induced M3R cells, confirmation, counter-screen for RGS4 inhibitor project, cell-based, HEK293 M3R; shares compounds with RGS4 inh; carbachol calcium Fluo-4; submaximal (EC20) carbachol stimulus; buffer wells 0%, carbachol control wells 100%; activity (percent), % at 10 µM; actives 20% (n = 1,900); AID 493000, 2010; call rule not given here;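 note: RGS4 induction absent so cells express M3R without RGS4; higher means more calcium signal and flags a non-specific hit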
M3R basal Ca ctr: second RGS4 inhibitor counter-screen in uninduced cells lacking carbachol; shares compounds with RGS4 inh; HEK293 M3R/RGS4 non-induced, Fluo-4 calcium, no carbachol; normalised: buffer wells 0%, carbachol wells 100%; calcium response (agonist-mode artifact), % at 10 µM; actives 22% (n = 1,900); AID 493001;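 active = duplicate-averaged calcium rise in uninduced cells above buffer wells' mean plus 5 SD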
* = called active by the depositor; i = inactive; · = no result shown.

SMILES | RGS4 pot | MrgX1 agonist | RGS4 inh | MrgX1 antagonist | MrgX1 allo act | Lipid droplet | RGS4 inh valid | RGS4 uninduced | M3R basal Ca ctr
O=C(NCCN1CCC(Cc2ccccc2)CC1)C1CCN(S(=O)(=O)N2CCC3(CC2)OCCO3)CC1 | i | i | i | i | i | 7 | · | · | ·
O=C(NC(C(=O)N/N=C/c1cccc2ccccc12)c1n[nH]c(=O)c2ccccc12)c1ccccc1 (stereo not drawn) | i | i | 14* | i | i | · | 24%* | 30%* | i
Cc1ccccc1C(=O)Oc1ccc2ccc(O)cc2c1 | i | i | i | i | i | 6 | · | · | ·
CC(C)CC(=O)/C(=C\c1ccc(Cl)cc1Cl)n1cncn1 | i | · | 6.8* | · | · | -6 | 16%* | i | 20%*
C(#CC12CC3CC(CC(C3)C1)C2)CN1CCOCC1 | i | i | i | i | i | -1 | · | · | ·
COc1ccccc1CN=C1NC(=O)C(CC(=O)Nc2ccc(C(C)=O)cc2)S1 (stereo not drawn) | i | i | i | i | i | 0 | i | i | i
O=C(NCCS(=O)(=O)N1CCN(c2cccc(Cl)c2)CC1)c1ccco1 | i | i | i | i | i | · | · | · | ·
CO/C=C\C=C/c1nnn(-c2ccc(Cl)cc2)n1 | i | i | 7.5* | i | i | -3 | i | i | 8.0%*
C[C@H]1CC[C@H]2C(=O)N3[C@H](c4ccccc4Br)[C@@H](C)CC[C@H]3C(=O)N2[C@@H]1c1ccccc1Br | i | i | i | i | i | -24 | · | · | ·
COC(=O)C1=C(CS(=O)(=O)c2ccc(Cl)cc2)NC(=O)NC1c1ccc(O)c(OC)c1 (stereo not drawn) | i | i | i | i | i | -1 | i | i | i
COc1cccc(/C=C/C(=O)c2c(O)cc(C)oc2=O)c1O | i | i | 7.3* | i | i | · | 37%* | i | i
COc1ccc(CNC(=O)CN2CCN(c3ccccc3)CC2)cc1 | i | i | i | i | i | -5 | · | · | ·
CC(C)(Oc1ccc(Cl)cc1)C(=O)N/N=C/c1cn[nH]c1-c1ccccc1 | i | i | 5* | i | i | -1 | 26%* | i | i
COc1ccccc1NC(=O)c1cc2ccc(O)cc2o/c1=N\O | i | i | i | i | i | · | i | i | i
Cc1ccc(N=Cc2cc(Br)cc(Cl)c2O)cc1 | i | i | i | i | i | 1 | · | · | ·
O=C(c1cc(-c2ccncc2)nc2ccc(Cl)cc12)N1CCN(Cc2ccc3c(c2)OCO3)CC1 | i | i | i | i | i | · | · | · | ·
O=C1/C(=C\c2ccccn2)SC(=S)N1c1ccc(S(=O)(=O)Nc2nccs2)cc1 | i | i | 5.9* | i | i | -1 | 20%* | i | i
C=CCNC(=S)NNc1nc2c(c(=O)[nH]1)C1(CCCCC1)Cc1ccccc1-2 | i | i | 11* | i | i | 8 | 34%* | i | i
COc1cc(C2c3[nH]c4ccccc4c3CCN2Cc2cn(C)nc2C)ccc1F (stereo not drawn) | i | i | i | i | i | 2 | · | · | ·
CC1CCN(CC(=O)Nc2ccc(S(=O)(=O)N3CCCCC3)cc2)CC1 | i | i | i | i | i | 4 | · | · | ·
Cc1[nH]n(-c2ncc(-c3ccccc3)s2)c(=O)c1C(c1ccc(Cl)cc1)C(C#N)C#N (stereo not drawn) | i | i | 14* | -5.3* | i | 6 | 70%* | i | 52%*
CCCCC1=CC2=C(c3ccco3)C(=O)C(C)(OC(=O)c3ccc(OC)cc3)C(=O)C2=CN1C1CCCC1 (stereo not drawn) | i | i | i | i | i | · | i | i | 102%*
COc1cc(/C=C2\COC/C(=C\c3ccc(O)c(OC)c3)C2=O)ccc1O | i | i | i | i | i | 4 | · | · | ·
Cc1cccc(N(CC(=O)NC2CCCCC2)C(=O)c2csnn2)c1 | i | i | i | i | i | 0 | · | · | ·
COc1ccccc1CN1CCN(C(=O)c2cccc3ccccc23)CC1 | i | i | i | i | i | · | · | · | ·
SMILES | RGS4 pot | MrgX1 agonist | RGS4 inh | MrgX1 antagonist | MrgX1 allo act | Lipid droplet | RGS4 inh valid | RGS4 uninduced | M3R basal Ca ctr
CC(C)c1nnc(NC(=O)c2sc3ccccc3c2Cl)s1 | i | i | 4.8* | i | i | · | i | i | i
COc1ccc(OC)c(S(=O)(=O)N2CCCC(C(=O)N3CCCCCC3)C2)c1 (stereo not drawn) | i | i | i | i | i | 3 | i | i | 14%*
CCOC(=O)c1sc(N2C(=O)C(O)=C(C(=O)c3ccc(C)o3)C2c2cccc([N+](=O)[O-])c2)nc1C (stereo not drawn) | i | i | 7.3* | i | i | 16 | 24%* | i | i
Cc1cc(C)nc(OC(=O)c2c(Cl)cc(Cl)cc2Cl)n1 | i | i | i | i | i | 0 | · | · | ·
c1ccc(-c2nnc(OCc3cccnc3)c3ccccc23)cc1 | i | i | i | i | i | 1 | · | · | ·
COc1cc(C(C(=O)NC2CCCCC2)N(C(=O)Cc2c[nH]c3ccccc23)c2ccccc2C)cc(OC)c1OC (stereo not drawn) | i | i | 4.9* | i | i | 12 | 7.5%* | i | i
CCc1cccc2c(C(=O)CN3C(=O)NC(C)(c4cccc5ccccc45)C3=O)c[nH]c12 (stereo not drawn) | i | i | 11* | i | i | 10 | i | i | i
CC1CN(C(=S)NC(=O)C2CCCCC2)CC(C)O1 (stereo not drawn) | i | i | i | i | i | -2 | · | · | ·
